Results published in ChEMBL document CHEMBL1147186, “Dibenzothiazoles as novel amyloid-imaging agents” (Bioorg Med Chem, 2007).

Legend:
[1] = biological target: Amyloid-beta precursor protein (Homo sapiens, UniProt P05067); assay: Displacement of [3H]PIB from beta amyloid in brain homogenate from Alzheimer's patient; format: tissue-based
How it was run: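 Competition binding against [3H]PIB (0.05 nM final) in postmortem AD gray-matter homogenate prepared in PBS pH 7.4. Inhibitors at 10^-5 to 10^-12 mol/L (PBS, under 1% DMSO), incubated 37 °C for 1 h. Bound radioligand was collected by GF/B vacuum filtration, washed three times with PBS and scintillation-counted. Nonspecific binding was defined with 10 µM PIB. Ki was obtained by nonlinear regression.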

[2] = Partition coefficient, log P of the compound; format: physicochemical; settings: octanol/water
How it was run: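 Shake-flask logP using the [125I] radioligand (RCP >98%) in n-octanol and 0.1 M phosphate buffer pH 7.4. Mixture vortexed 3 min at room temperature and centrifuged 3500 rpm for 5 min. Both phases were weighed and counted; logP is log of the cpm/g octanol to cpm/g buffer ratio. The octanol phase was repartitioned until values were consistent; done in triplicate.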

[3] = system: Brain; assay: Biodistribution in Swiss-Webster mouse brain at 0.185 MBq, iv after 2 mins; format: ADME, organism-based; settings: in vivo
How it was run: (§1)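 Radioiodinated tracer in saline/ethylene glycol/ethanol/HCl vehicle, single tail-vein injection under anesthesia into 2-month-old Swiss-Webster mice (n = 3 per time point). Animals killed by heart puncture at 2, 30 and 60 min; brain removed, weighed and gamma-counted. Uptake expressed as % injected dose per gram.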

[4] = system: Brain; assay: Biodistribution in Swiss-Webster mouse brain at 0.185 MBq, iv after 30 mins; format: ADME, organism-based; settings: in vivo, 0.5 h; how it was run: as §1
[5] = system: Brain; assay: Biodistribution in Swiss-Webster mouse brain at 0.185 MBq, iv after 60 mins; format: ADME, organism-based; settings: in vivo, 1 h; how it was run: as §1

Chain of Amyloid-beta precursor protein (P05067 whole entry): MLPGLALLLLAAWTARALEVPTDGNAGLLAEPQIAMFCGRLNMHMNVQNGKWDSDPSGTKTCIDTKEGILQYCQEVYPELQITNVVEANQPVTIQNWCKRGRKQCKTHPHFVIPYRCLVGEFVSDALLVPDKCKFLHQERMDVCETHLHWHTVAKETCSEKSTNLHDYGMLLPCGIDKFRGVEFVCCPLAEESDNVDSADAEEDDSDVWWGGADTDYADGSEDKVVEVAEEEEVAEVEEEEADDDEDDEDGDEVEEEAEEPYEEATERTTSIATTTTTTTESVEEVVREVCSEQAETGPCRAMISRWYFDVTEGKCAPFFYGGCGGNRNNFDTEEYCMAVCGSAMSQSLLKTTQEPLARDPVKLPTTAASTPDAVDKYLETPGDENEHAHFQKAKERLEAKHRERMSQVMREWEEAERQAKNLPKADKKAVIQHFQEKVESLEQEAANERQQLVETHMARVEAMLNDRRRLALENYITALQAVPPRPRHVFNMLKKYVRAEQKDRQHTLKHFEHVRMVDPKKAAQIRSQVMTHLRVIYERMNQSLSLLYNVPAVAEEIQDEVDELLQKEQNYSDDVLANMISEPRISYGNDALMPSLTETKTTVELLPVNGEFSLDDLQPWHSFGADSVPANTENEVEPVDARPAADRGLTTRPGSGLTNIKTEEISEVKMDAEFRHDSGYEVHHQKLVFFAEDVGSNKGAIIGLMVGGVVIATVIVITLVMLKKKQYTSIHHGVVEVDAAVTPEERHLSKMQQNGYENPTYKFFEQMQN

## Nc1ccc(-c2nc3ccc(-c4nc5ccc(F)cc5s4)cc3s2)cc1
[1]
  Ki: 36 nM

## CNc1ccc(-c2nc3ccc(-c4nc5ccc(Cl)cc5s4)cc3s2)cc1
[1]
  Ki: 6.8 nM

## CN(C)c1ccc(-c2nc3ccc(-c4nc5ccc(F)cc5s4)cc3s2)cc1
[1]
  Ki: 23 nM

## Nc1ccc(-c2nc3ccc(-c4nc5ccccc5s4)cc3s2)cc1I
[1]
  Ki: 21 nM
[2]
  logP: 2.7

## Nc1ccc(-c2nc3ccc(-c4nc5ccccc5s4)cc3s2)cc1[125I]
[2]
  logP: 2.7
[3]
  Drug uptake: 3.71 % ID/g
[4]
  Drug uptake: 0.78 % ID/g
[5]
  Drug uptake: 0.43 % ID/g

## Nc1ccc(-c2nc3ccc(-c4nc5ccccc5s4)cc3s2)cc1
[1]
  Ki: 25 nM

## Nc1ccc(-c2nc3ccc(-c4nc5ccc(Cl)cc5s4)cc3s2)cc1
[1]
  Ki: 34 nM

## CNc1ccc(-c2nc3ccc(-c4nc5ccccc5s4)cc3s2)cc1
[1]
  Ki: 22 nM

## CNc1ccc(-c2nc3ccc(-c4nc5ccc(F)cc5s4)cc3s2)cc1
[1]
  Ki: 27 nM

## COc1ccc2nc(-c3ccc4nc(-c5ccc(N)cc5)sc4c3)sc2c1
[1]
  Ki: 25 nM
